Assay results as given in ChEMBL document CHEMBL2424622, “Development of amino-pyrimidine inhibitors of c-Jun N-terminal kinase (JNK): kinase profiling guided optimization of a 1,2,3-benzotriazole lead” (Bioorg Med Chem Lett, 2013).

Tests used:
[1] = biological target: Mitogen-activated protein kinase kinase kinase 9 (Homo sapiens) (UniProt P80192); assay: Competitive binding affinity to MLK1 (unknown origin) at 10 uM in presence of ATP relative to control
[2] = biological target: MAP/microtubule affinity-regulating kinase 3 (Homo sapiens) (UniProt P27448); assay: Competitive binding affinity to MARK3 (unknown origin) at 10 uM in presence of ATP relative to control
[3] = test system: T1, Receptor-type tyrosine-protein kinase FLT3 (Homo sapiens), P36888 [D835H]; assay: Competitive binding affinity to FLT3 D835H mutant (unknown origin) at 10 uM in presence of ATP relative to control
T1 sequence (whole entry): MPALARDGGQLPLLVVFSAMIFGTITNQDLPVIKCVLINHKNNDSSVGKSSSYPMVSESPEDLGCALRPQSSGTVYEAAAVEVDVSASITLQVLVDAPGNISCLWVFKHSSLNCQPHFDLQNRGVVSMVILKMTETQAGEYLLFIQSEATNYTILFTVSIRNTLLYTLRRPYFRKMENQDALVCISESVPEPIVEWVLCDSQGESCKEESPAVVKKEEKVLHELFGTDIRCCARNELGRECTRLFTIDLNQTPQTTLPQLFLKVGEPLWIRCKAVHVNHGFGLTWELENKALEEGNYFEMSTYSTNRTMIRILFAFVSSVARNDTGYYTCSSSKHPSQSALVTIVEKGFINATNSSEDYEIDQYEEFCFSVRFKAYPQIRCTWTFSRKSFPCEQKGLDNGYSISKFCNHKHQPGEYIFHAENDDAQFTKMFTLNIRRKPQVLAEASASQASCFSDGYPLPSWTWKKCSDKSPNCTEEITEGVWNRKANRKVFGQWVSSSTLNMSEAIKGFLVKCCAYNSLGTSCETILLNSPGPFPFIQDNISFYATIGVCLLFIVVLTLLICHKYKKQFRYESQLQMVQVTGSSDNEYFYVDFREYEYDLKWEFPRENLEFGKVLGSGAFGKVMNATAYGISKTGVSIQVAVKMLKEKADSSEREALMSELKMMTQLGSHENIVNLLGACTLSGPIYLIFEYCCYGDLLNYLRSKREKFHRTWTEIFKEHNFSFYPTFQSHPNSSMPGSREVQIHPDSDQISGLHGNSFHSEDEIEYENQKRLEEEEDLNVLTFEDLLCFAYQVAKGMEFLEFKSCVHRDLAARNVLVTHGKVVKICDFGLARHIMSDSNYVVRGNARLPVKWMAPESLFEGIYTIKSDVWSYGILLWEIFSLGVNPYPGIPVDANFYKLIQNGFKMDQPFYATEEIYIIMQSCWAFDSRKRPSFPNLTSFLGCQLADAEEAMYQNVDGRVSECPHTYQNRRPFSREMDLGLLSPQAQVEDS

Homo sapiens = species: Homo sapiens; assay: Competitive binding affinity to EGFR L747 to T751 deletion mutant, Sins mutant (unknown origin) at 10 uM in presence of ATP relative to control
[4] = test system: Epidermal growth factor receptor (Homo sapiens), P00533 [G719S]; assay: Competitive binding affinity to EGFR G719S mutant (unknown origin) at 10 uM in presence of ATP relative to control
Sequence of Epidermal growth factor receptor (Homo sapiens), P00533 [G719S] (P00533 whole entry G719S): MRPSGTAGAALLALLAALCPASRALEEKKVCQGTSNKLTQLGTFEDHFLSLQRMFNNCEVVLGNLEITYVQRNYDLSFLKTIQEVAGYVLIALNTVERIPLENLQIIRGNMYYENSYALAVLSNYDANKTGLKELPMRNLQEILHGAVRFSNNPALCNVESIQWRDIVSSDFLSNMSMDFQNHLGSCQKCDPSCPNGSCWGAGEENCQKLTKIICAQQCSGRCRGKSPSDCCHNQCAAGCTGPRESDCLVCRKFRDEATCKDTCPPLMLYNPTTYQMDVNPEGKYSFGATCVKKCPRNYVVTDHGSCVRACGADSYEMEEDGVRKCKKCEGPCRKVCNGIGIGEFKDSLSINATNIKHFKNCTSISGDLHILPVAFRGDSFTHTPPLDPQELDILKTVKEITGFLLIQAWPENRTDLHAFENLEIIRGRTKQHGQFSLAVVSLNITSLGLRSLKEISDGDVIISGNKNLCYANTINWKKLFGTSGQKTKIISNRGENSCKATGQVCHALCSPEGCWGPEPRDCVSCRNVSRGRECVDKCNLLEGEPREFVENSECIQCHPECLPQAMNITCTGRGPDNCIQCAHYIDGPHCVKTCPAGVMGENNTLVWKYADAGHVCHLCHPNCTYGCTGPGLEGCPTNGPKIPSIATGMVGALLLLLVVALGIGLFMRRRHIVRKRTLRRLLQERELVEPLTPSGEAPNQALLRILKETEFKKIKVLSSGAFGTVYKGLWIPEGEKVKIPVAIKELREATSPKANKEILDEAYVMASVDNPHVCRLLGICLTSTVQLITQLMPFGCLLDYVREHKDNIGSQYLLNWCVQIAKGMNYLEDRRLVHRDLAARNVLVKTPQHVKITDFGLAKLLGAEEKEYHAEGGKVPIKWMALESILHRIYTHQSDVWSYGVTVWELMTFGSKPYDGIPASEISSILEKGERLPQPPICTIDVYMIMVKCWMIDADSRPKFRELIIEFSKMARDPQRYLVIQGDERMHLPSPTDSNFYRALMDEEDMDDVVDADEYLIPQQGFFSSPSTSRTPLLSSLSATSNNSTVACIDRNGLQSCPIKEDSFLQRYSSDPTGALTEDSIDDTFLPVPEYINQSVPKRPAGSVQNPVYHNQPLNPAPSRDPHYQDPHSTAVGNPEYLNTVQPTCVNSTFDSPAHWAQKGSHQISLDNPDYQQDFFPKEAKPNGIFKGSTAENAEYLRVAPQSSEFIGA
How it was run: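 In vitro ATP-site competition binding assay, part of profiling against a diverse panel of 128 kinases. Each compound was tested at a single concentration of 10 µM. Kinome selectivity was summarized as S15 selectivity scores.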

[5] = biological target: T2, Serine/threonine-protein kinase Chk1 (Homo sapiens) (UniProt O14757); assay: Competitive binding affinity to CHEK1 (unknown origin) at 10 uM in presence of ATP relative to control
T2 sequence (whole entry): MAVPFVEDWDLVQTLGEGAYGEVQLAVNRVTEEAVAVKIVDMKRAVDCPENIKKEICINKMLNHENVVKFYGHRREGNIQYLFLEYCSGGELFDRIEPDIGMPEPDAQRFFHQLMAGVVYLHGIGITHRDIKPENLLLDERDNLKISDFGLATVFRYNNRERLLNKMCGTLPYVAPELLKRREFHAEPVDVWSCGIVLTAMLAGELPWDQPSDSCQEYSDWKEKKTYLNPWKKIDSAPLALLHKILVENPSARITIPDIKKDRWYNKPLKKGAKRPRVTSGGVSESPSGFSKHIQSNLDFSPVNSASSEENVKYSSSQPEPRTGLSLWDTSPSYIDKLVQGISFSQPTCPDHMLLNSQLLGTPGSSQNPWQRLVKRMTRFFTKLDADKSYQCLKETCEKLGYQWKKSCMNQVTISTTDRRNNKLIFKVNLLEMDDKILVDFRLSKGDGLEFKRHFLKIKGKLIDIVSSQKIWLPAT

[6] = biological target: T3, Activin receptor type-1B (Homo sapiens) (UniProt P36896); assay: Competitive binding affinity to ACVR1B (unknown origin) at 10 uM in presence of ATP relative to control
T3 sequence (whole entry): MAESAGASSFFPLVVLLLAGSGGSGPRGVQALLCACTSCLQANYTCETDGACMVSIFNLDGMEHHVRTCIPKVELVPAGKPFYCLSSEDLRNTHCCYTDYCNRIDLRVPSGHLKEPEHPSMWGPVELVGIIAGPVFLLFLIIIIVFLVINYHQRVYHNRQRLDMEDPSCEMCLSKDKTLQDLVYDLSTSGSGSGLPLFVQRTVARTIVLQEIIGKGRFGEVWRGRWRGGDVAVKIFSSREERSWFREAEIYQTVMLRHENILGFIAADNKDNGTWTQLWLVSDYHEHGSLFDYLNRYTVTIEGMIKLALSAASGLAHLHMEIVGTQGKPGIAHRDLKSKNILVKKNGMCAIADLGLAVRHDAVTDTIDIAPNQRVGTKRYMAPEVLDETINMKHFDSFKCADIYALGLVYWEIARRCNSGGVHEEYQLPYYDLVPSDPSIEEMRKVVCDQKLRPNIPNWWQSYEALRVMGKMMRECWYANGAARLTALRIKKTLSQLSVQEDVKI

[7] = biological target: Serine/threonine-protein kinase 33 (Homo sapiens) (UniProt Q9BYT3); assay: Competitive binding affinity to STK33 (unknown origin) at 10 uM in presence of ATP relative to control
Sequence of Serine/threonine-protein kinase 33 (Homo sapiens) (Q9BYT3 whole entry, looked up): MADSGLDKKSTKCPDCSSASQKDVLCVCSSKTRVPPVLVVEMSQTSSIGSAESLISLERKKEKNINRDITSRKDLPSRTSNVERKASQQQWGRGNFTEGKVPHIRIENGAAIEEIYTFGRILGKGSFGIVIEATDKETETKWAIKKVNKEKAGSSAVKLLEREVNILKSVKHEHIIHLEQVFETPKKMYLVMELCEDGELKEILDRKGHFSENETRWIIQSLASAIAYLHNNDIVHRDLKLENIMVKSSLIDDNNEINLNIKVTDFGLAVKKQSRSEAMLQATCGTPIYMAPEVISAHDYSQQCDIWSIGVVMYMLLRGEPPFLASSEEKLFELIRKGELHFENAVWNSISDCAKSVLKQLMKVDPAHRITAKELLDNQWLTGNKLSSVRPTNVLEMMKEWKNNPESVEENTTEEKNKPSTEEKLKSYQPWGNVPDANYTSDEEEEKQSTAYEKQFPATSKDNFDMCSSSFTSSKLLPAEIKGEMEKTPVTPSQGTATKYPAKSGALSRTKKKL

[8] = biological target: Myosin light chain kinase, smooth muscle (Homo sapiens) (UniProt Q15746); assay: Competitive binding affinity to MYLK (unknown origin) at 10 uM in presence of ATP relative to control
Sequence of Myosin light chain kinase, smooth muscle (Homo sapiens) (Q15746 whole entry): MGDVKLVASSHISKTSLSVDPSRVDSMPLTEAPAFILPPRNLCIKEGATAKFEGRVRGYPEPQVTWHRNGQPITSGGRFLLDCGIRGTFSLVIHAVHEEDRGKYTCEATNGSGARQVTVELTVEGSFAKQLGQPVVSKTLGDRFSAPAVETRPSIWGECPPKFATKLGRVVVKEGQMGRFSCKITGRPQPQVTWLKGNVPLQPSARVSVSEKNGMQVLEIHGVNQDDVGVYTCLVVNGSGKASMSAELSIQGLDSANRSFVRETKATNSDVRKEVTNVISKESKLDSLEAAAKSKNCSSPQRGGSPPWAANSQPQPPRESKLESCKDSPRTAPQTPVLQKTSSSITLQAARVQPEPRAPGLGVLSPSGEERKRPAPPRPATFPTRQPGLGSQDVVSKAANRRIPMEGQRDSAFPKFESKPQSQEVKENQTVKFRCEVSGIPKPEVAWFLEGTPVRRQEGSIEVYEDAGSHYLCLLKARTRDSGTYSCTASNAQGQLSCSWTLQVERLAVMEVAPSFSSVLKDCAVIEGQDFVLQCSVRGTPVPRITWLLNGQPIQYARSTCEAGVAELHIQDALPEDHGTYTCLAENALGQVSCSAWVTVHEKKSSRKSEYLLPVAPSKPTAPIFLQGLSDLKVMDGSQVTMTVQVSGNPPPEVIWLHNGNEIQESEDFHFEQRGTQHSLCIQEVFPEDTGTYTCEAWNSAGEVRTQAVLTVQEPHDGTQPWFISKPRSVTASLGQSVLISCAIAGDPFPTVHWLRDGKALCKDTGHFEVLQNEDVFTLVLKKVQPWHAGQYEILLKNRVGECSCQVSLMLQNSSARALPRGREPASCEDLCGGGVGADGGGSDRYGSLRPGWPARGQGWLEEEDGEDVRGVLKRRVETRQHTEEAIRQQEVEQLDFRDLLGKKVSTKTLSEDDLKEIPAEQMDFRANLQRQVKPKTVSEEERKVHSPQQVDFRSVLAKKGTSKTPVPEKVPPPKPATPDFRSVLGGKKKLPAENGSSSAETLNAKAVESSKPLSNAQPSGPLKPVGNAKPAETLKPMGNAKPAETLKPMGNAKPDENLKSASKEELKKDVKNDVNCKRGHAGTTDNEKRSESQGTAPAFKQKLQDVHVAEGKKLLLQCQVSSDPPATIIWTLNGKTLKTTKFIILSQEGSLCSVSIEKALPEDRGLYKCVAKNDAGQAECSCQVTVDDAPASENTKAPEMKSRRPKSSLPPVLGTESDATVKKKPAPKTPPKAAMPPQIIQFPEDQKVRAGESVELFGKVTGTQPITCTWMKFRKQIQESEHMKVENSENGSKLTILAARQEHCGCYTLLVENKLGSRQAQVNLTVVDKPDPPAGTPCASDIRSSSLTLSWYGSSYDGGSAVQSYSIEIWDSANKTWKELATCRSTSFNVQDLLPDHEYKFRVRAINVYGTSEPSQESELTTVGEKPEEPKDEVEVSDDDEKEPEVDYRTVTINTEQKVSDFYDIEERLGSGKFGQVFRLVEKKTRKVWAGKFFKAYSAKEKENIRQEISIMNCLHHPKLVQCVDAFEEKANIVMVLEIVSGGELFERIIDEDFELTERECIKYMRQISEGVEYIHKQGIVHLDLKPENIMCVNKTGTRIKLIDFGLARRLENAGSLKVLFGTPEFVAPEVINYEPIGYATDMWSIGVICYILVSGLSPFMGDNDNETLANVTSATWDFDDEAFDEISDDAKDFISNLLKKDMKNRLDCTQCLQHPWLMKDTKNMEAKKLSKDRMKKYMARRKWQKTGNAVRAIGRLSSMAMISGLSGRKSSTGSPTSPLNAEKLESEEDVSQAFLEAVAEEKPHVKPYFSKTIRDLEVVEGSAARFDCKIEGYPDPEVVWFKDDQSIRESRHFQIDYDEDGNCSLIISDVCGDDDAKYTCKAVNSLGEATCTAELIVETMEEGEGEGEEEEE

Sequence of Mitogen-activated protein kinase kinase kinase 9 (Homo sapiens) (P80192 whole entry, looked up): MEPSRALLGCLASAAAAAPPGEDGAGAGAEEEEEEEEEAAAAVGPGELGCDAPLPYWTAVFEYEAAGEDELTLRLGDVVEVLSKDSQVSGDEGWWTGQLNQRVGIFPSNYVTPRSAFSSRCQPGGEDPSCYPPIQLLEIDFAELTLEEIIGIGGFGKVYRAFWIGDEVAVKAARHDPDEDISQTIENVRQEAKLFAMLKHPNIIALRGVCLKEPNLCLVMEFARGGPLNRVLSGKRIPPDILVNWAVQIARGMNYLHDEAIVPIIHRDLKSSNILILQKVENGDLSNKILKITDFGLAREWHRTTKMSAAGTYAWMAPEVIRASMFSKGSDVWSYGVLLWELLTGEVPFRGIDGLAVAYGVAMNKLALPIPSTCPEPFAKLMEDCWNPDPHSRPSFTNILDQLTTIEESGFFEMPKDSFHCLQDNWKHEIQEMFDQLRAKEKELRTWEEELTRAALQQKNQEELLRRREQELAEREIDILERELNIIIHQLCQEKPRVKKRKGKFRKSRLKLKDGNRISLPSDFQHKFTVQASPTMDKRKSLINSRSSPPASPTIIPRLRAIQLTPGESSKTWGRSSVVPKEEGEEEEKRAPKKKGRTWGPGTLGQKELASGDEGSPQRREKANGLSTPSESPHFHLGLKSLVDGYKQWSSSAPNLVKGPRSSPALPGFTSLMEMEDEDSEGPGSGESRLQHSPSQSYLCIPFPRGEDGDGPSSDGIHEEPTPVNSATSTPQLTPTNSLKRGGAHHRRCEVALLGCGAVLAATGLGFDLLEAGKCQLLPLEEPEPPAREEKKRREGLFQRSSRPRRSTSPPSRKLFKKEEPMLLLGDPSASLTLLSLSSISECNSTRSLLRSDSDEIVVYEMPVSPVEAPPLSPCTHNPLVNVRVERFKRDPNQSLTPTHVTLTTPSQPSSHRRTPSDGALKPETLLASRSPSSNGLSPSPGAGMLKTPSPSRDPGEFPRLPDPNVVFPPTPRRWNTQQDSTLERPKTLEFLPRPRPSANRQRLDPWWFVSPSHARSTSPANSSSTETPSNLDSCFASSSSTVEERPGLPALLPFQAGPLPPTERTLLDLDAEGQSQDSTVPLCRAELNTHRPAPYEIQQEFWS

Row | Structure (SMILES) | inhibition [1] | inhibition [2] | inhibition [3] | inhibition (Homo sapiens) | inhibition [4] | inhibition [5] | inhibition [6] | inhibition [7] | inhibition [8]
1 | O[C@H]1CC[C@H](Nc2nccc(-n3ccc4ccccc43)n2)CC1 | < 50% | < 50% | < 50% | < 50% | < 50% | < 50% | < 50% | < 50% | < 50%
2 | O[C@H]1CC[C@H](Nc2nccc(-n3nnc4ccccc43)n2)CC1 | < 50% | < 50% | 99% | < 50% | < 50% | < 50% | < 50% | 75% | 94%
3 | O[C@H]1CC[C@H](Nc2nccc(-n3ncc4ccccc43)n2)CC1 | < 50% | < 50% | 100% | < 50% | < 50% | < 50% | < 50% | 78% | 74%
4 | O[C@H]1CC[C@H](Nc2nccc(-c3n[nH]c4ccccc34)n2)CC1 | – | – | 100% | < 50% | < 50% | – | < 50% | 98% | –
